Hits are enriched below; roughly 1.9% of the tested compounds scored in any of these assays.
NadD inh: blocks S. aureus nicotinate mononucleotide adenylyltransferase; purified NadD enzyme, colorimetric absorbance read-out; inhibition, % at 20 µM; actives 0.78% (n = 360,000); in the data active means inhibition above about 26%
Rpn11 inh: blocks the human proteasome subunit Rpn11; O00487; human 26S proteasome, Ub4-pepOG fluorescence polarization; 20S core pre-blocked with epoxomicin; inhibition, % at 20 µM; actives 0.59% (n = 360,000);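 active means inhibition at 20 µM, scaled to each plate's controls, above about 33%, limit read from the data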
ABHD5-PLIN5 inh: blocks binding of human ABHD5 to perilipin-5 | AID 602281 | Split G. princeps luciferase complementation, luminescence, 4 h | inhibition, % at 4 µM | actives 0.78% (n = 360,000);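 active means inhibition above the mean inhibition across every tested compound plus 3 SD, cut at about 22% in these data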;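 further: 0% = DMSO only wells and the 100% control is not disclosed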
Xi reactivation: activators of X-chromosome reactivation in mouse fibroblasts | XiGFP mouse fibroblasts, % GFP-positive cells imaging, 3 d; cells co-treated with 5-aza-dC sensitizer; scaled so ellipticine positive control = 100% | activation, % at 7.58 µM | actives 0.055% (n = 360,000) | AID 743238;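 active means mean normalized replicate activation at least 10% and every replicate at or above 10%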;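 further: 0% = median of on-plate neutral control wells and 100% = ellipticine 6 µM median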
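System: 68-5-11 XiGFP fibroblast line; Timing: 3 days compound exposure; Compound dosing: one concentration, pinned; Benchmarks: positive control ellipticine, 6 µM final; Buffer or medium: DMEM containing 5-aza-dC.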
Rin1-Abl PPI inh: human Rin1-Abl interaction inhibition; P00519+Q13671; TR-FRET Rin1/Abl binding, biochemical; inhibition, % at 7.35 µM; actives 0.4% (n = 360,000); in the data active means inhibition above about 5%, passing the limit was not always enough
NadD inh conf: confirmation of Staphylococcus aureus NadD inhibitors; shares compounds with NadD inh; purified S. aureus NadD, colorimetric enzyme assay; inhibition, % at 20 µM; actives 13% (n = 2,000); in the data active means inhibition mostly above about 42%, no sharp cut-off; inactive means mostly below about 42%
* = called active by the depositor.

What do the screens show for `CCCCCCc1cc2cc(S(=O)(=O)c3ccc(Cl)cc3)c(=O)oc2cc1O`?
NadD inh: 36*; Rpn11 inh: 7; ABHD5-PLIN5 inh: -2; Xi reactivation: 0; Rin1-Abl PPI inh: 0; NadD inh conf: 2

Results for C[C@@H]1CCCCO[C@@H](CN(C)S(=O)(=O)c2ccc(Cl)cc2)[C@H](C)CN([C@@H](C)CO)C(=O)c2cc(NC(=O)Nc3ccccc3)ccc2O1 ?
Xi reactivation: 0

Results for O=C(CSc1ccc(Br)c2cccc(Cl)c12)Nc1ccc(S(=O)(=O)Nc2nccs2)cc1 ?
NadD inh: 71*; Rpn11 inh: -1; ABHD5-PLIN5 inh: 16; Xi reactivation: 0; Rin1-Abl PPI inh: 2; NadD inh conf: 31*

Results for Oc1ccc(Cl)cc1N=Cc1sc2ccccc2c1Cl ?
NadD inh: 1; Rpn11 inh: 16; ABHD5-PLIN5 inh: -5; Xi reactivation: 0; Rin1-Abl PPI inh: -5

How did C[C@@H]1CCCCO[C@H](CN(C)C(=O)Nc2ccc(C(F)(F)F)cc2)[C@@H](C)CN([C@H](C)CO)C(=O)c2cc(NC(=O)c3ccncc3)ccc2O1 do in these assays?
NadD inh: 35*; Rpn11 inh: 12; ABHD5-PLIN5 inh: 2; Xi reactivation: 0; Rin1-Abl PPI inh: -1; NadD inh conf: 35

What do the screens show for `O=C1N[C@@H](Cc2ccccc2)COCc2cn(nn2)CC[C@@H]1Cc1ccc(-c2ccccc2)cc1`?
Xi reactivation: 0

Results for COc1cccc(NC(=O)N2C[C@H](O)COC[C@H]3O[C@@H](CC(=O)NC4CCC4)CC[C@@H]32)c1 ?
Xi reactivation: 0

How did O=C(/C=C/c1ccco1)c1cccnc1 do in these assays?
NadD inh: -1; Rpn11 inh: -28; ABHD5-PLIN5 inh: 9; Xi reactivation: 0; Rin1-Abl PPI inh: 4

Results for COc1ccccc1C(=O)Nc1ccc(Oc2nnc(-c3ccc(C)cc3)c3ccccc23)cc1 ?
NadD inh: 52*; Rpn11 inh: 0; ABHD5-PLIN5 inh: -2; Xi reactivation: 0; Rin1-Abl PPI inh: -5; NadD inh conf: 17

How did O=C(CNc1ccc2c(c1)OCO2)N/N=C\c1cn(Cc2ccccc2)c2ccccc12 do in these assays?
NadD inh: 37*; Rpn11 inh: -22; ABHD5-PLIN5 inh: -1; Xi reactivation: 0; Rin1-Abl PPI inh: -1; NadD inh conf: 19

Results for O=C1Nc2cc(C(=O)NCCN3CCCCCC3)ccc2S/C1=C/c1ccccc1F ?
NadD inh: 46*; Rpn11 inh: 10; ABHD5-PLIN5 inh: 6; Xi reactivation: 0; Rin1-Abl PPI inh: -3; NadD inh conf: -11

What do the screens show for `CS(=O)(=O)Nc1ccc2c(c1)[C@H]1C[C@H](CC(=O)NCc3ccc(Cl)cc3)O[C@H](CO)[C@H]1O2`?
Xi reactivation: 0

What do the screens show for `Cc1ccc(C2(SCC(N)C(=O)O)c3ccccc3-c3ccccc32)cc1` (stereo unspecified)?
NadD inh: 39*; Rpn11 inh: 6; ABHD5-PLIN5 inh: -15; Xi reactivation: 0; Rin1-Abl PPI inh: -1; NadD inh conf: 54*

How did CCN1[C@@H]2c3ccc(-c4ccc(F)cc4)c(=O)n3C[C@@H]2[C@@H](CO)[C@@H]1C(=O)NC1CCC1 do in these assays?
Xi reactivation: 0

What do the screens show for `Cc1ccc(OCC(=O)Nc2ccc(N3CCCC3)cc2)cc1C`?
NadD inh: 32*; Rpn11 inh: 6; ABHD5-PLIN5 inh: -5; Rin1-Abl PPI inh: -1; NadD inh conf: -8

Results for Oc1ccc(C[C@H]2CN([C@@H](Cc3ccccc3)CN3CCCC3CN3C(=S)NC[C@@H]3Cc3ccccc3)C(=S)N2CCc2ccccc2)cc1 (stereo partly specified) ?
NadD inh: 37*; ABHD5-PLIN5 inh: 2; Xi reactivation: 0; NadD inh conf: 10

Results for CCc1ccc2[nH]c(=O)c(CN(CCN(C)C)C(=S)NCc3ccco3)cc2c1 ?
NadD inh: 37*; Rpn11 inh: 16; ABHD5-PLIN5 inh: -5; Xi reactivation: 0; Rin1-Abl PPI inh: 1; NadD inh conf: -34

How did O=C(C1CCOCC1)N1CC(=O)N2[C@H](CO)[C@H](c3ccc(-c4cccnc4)cc3)[C@@H]2C1 do in these assays?
Xi reactivation: 0

Results for Cc1cc(NC(=O)CSc2nc3c(sc4ccccc43)c(=O)n2CCc2ccccc2)n[nH]1 ?
NadD inh: 34*; Rpn11 inh: 4; ABHD5-PLIN5 inh: 5; Rin1-Abl PPI inh: 3; NadD inh conf: 2

What do the screens show for `CCCNC(=O)N1CC2(CCN(C(=O)C3CCCCC3)CC2)c2c([nH]c3cc(OC)ccc23)[C@H]1CO`?
Xi reactivation: 0

What do the screens show for `CC(C)COC(=O)C(C#N)c1nc2ccccc2nc1N1CCN(Cc2ccc3c(c2)OCO3)CC1` (stereo unspecified)?
NadD inh: 31*; Rpn11 inh: 5; ABHD5-PLIN5 inh: -2; Rin1-Abl PPI inh: 1; NadD inh conf: 9

Results for O=C1C=C(NCc2ccccc2)CCC1 ?
NadD inh: -6; Rpn11 inh: 0; ABHD5-PLIN5 inh: -3; Xi reactivation: 0; Rin1-Abl PPI inh: -4

What do the screens show for `Cc1cc(SCc2cccc([N+](=O)[O-])c2)nc(=O)[nH]1`?
NadD inh: -4; Rpn11 inh: 5; ABHD5-PLIN5 inh: -3; Xi reactivation: 0; Rin1-Abl PPI inh: 3

What do the screens show for `CCCNC(=O)N1CCC2(CC1)CN(C(C)=O)[C@@H](CO)c1[nH]c3cc(OC)ccc3c12`?
Xi reactivation: 0

What do the screens show for `CC1CCC(=C(C#N)c2nc(-c3cc4ccccc4oc3=O)cs2)CC1` (stereo unspecified)?
NadD inh: 5; Rpn11 inh: 7; ABHD5-PLIN5 inh: -5; Rin1-Abl PPI inh: -2

Results for Cc1cccc(N(CC(=O)NC2CCCC2)C(=O)c2nsc(Cl)c2Cl)c1C ?
NadD inh: -8; Rpn11 inh: -4; ABHD5-PLIN5 inh: -1; Xi reactivation: 0; Rin1-Abl PPI inh: -2

Results for O=C(N/N=C/c1c(Nc2cccc(C(F)(F)F)c2)nc2ccccn2c1=O)c1ccccc1[N+](=O)[O-] ?
NadD inh: 32*; Rpn11 inh: -3; ABHD5-PLIN5 inh: -3; Xi reactivation: 0; Rin1-Abl PPI inh: -3; NadD inh conf: 5

How did c1ccc(OCCNc2nc(NCC3CC3)nc3cc(-c4ccccc4)sc23)cc1 do in these assays?
NadD inh: 33*; Rpn11 inh: 0; ABHD5-PLIN5 inh: -3; Xi reactivation: 0; Rin1-Abl PPI inh: -8; NadD inh conf: 19

Source: PubChem
